Laboratory results reported in ChEMBL document CHEMBL3393048, “Discovery of potent cytotoxic ortho-aryl chalcones as new scaffold targeting tubulin and mitosis with affinity-based fluorescence” (J Med Chem, 2014).
Activity calls are given as the source filed them. The calls are words filed in the database; no cut-off is given here.

Columns and labels:
A549 [1] = assay: Antiproliferative activity against human A549 cells after 48 hrs by SRB method; type: functional, cell-based; conditions: A549, 48 h
How it was run: (§1)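 SRB assay. Cells in DMEM high glucose with 10% FBS were seeded at 5000/well and grown 24 h; a day-0 plate was fixed at that point. Compounds were added in triplicate for 48 h. Cells were fixed with TCA at 4 °C for 1 h, stained with 0.4% SRB, and the dye was solubilized in 10 mM Tris pH 10.4. OD was read at 515 nm with day-0 OD subtracted. IC50 came from nonlinear regression of dose–response curves from at least two independent experiments.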

[2] = Antiproliferative activity against human CNE2 cells after 48 hrs by SRB method; type: functional, cell-based; conditions: CNE-2, 48 h
How it was run: (§2)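 SRB assay. Cells in DMEM high glucose with 10% FBS were seeded at 5000/well and grown 24 h; a day-0 plate was fixed at that point. Compounds were added in triplicate for 48 h. IC50 came from nonlinear regression of dose–response curves from at least two independent experiments.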

SW480 = assay: Antiproliferative activity against human SW480 cells after 48 hrs by SRB method; type: functional, cell-based; conditions: SW480, 48 h; how it was run: as §2
MCF7 [3] = assay: Antiproliferative activity against human MCF7 cells after 48 hrs by SRB method; type: functional, cell-based; conditions: MCF7, 48 h; how it was run: as §2
HepG2 = assay: Antiproliferative activity against human HepG2 cells after 48 hrs by SRB method; type: functional, cell-based; conditions: HepG2, 48 h; how it was run: as §2
Tubulin (Homo sapiens) [4] = target: T1, Tubulin (Homo sapiens) (UniProt P68371+Q9H4B7+P0DPH7+P68366+Q13509+Q71U36+P04350+Q3ZCM7+P07437+P68363+Q9BQE3+Q6PEY2+Q13885+Q9BVA1+Q9BUF5); assay: Inhibition of tubulin polymerization (unknown origin) at 5 uM by DAPI staining-based fluorescence microscopy; type: protein-complex assay
A2780 [5] = assay: Antiproliferative activity against human A2780 cells after 48 hrs by SRB method; type: functional, cell-based; conditions: A2780, 48 h; how it was run: as §2
A2780 [6] = assay: Antiproliferative activity against taxol-resistant human A2780 cells after 48 hrs by SRB method; type: functional, cell-based; conditions: A2780, 48 h; how it was run: as §2
[7] = Antiproliferative activity against human HCT8 cells after 48 hrs by SRB method; type: functional, cell-based; conditions: HCT-8, 48 h; how it was run: as §2
[8] = Antiproliferative activity against vincristine-resistant human HCT8 cells after 48 hrs by SRB method; type: functional, cell-based; conditions: HCT-8, 48 h; how it was run: as §1
A549 [9] = assay: Antiproliferative activity against cis-platinum-resistant human A549 cells after 48 hrs by SRB method; type: functional, cell-based; conditions: A549, 48 h; how it was run: as §1
MCF7 [10] = assay: Antiproliferative activity against doxorubicin-resistant human MCF7 cells after 48 hrs by SRB method; type: functional, cell-based; conditions: MCF7, 48 h; how it was run: as §2
A2780 [11] = assay: Drug resistance index, ratio of IC50 for taxol-resistant human A2780 cells to IC50 for human A2780 cells; type: functional
How it was run: (§3)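 Drug resistance index = IC50 in the resistant line / IC50 in its parental line. […] Pairs: A549/CDDP vs A549, MCF-7/DOX vs MCF-7, A2780/TAX vs A2780, HCT-8/VCT vs HCT-8.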

[12] = Drug resistance index, ratio of IC50 for vincristine-resistant human HCT8 cells to IC50 for human HCT8 cells; type: functional, HCT-8; how it was run: as §3
A549 [13] = assay: Drug resistance index, ratio of IC50 for cis-platinum-resistant human A549 cells to IC50 for human A549 cells; type: functional; how it was run: as §3
MCF7 [14] = assay: Drug resistance index, ratio of IC50 for doxorubicin-resistant human MCF7 cells to IC50 for human MCF7 cells; type: functional; how it was run: as §3
A549 [15] = assay: Cell cycle arrest in human A549 cells assessed as accumulation at G2/M phase at 7.81 to 250 nM after 24 hrs by Hoechst 33342 staining-based ArrayScanVTI analysis; type: functional
How it was run: (§4)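 A549 cells were seeded at 5000/well, cultured overnight, then treated 24 h over a 7.81–250 concentration series. Cells were fixed in prewarmed paraformaldehyde 10 min, permeabilized with Triton X-100, and nuclei stained with Hoechst 33342. Imaging was by ArrayScan VTI high-content analysis. Phase percentage = cells within a gated fluorescence intensity / total cells counted.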

A549 [16] = assay: Cell cycle arrest in human A549 cells assessed as accumulation at G2/M phase at 125 nM after 24 hrs by Hoechst 33342 staining-based ArrayScanVTI analysis; type: functional; how it was run: as §4
Tubulin = assay: Inhibition of tubulin polymerization (unknown origin) by DAPI staining-based fluorescence microscopy; type: protein-complex assay, Homo sapiens
How it was run: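 Purified tubulin (99% pure; 20 μM as supplied) mixed with compound in general tubulin buffer (80 mM PIPES pH 6.9, 2.0 mM MgCl₂, 0.5 mM EGTA) with 1 mM GTP, 20% glycerol and DAPI reporter. Polymerization tracked kinetically at 37 °C as fluorescence rise (ex 360, em 450 nm). Duplicate wells per concentration. IC50 from at least two independent experiments.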

Tubulin (Homo sapiens) [17] = target: T1, Tubulin (Homo sapiens); assay: Displacement of (E)-3-(4-(Dimethylamino)phenyl)-1-(4'-fluoro[1,1'-biphenyl]-2-yl)prop-2-en-1-one from tubulin (unknown origin) by fluorescence assay; type: protein-complex assay
How it was run: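 Competition assay. Tubulin (4 μM) and probe (8 μM) in general tubulin buffer at 37 °C were incubated until fluorescence plateaued (about 30 min; excitation 430, emission 510 nm). Competitors were then added at 0–80 μM and kinetics recorded at 37 °C. The stable F/F0 ratio was plotted against competitor concentration and fitted.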

A549 [18] = assay: Cell cycle arrest in human A549 cells assessed as accumulation at G2/M phase at 31.25 nM after 24 hrs by Hoechst 33342 staining-based ArrayScanVTI analysis; type: functional
A549 [19] = assay: Induction of apoptosis in human A549 cells assessed as late apoptotic cells at 0.25 uM after 48 hrs by Annexin V-FITC/propidium iodide staining-based flow cytometry (reference value: 0.10%); type: functional
A549 [20] = assay: Induction of apoptosis in human A549 cells assessed as early apoptotic cells at 0.25 uM after 48 hrs by Annexin V-FITC/propidium iodide staining-based flow cytometry (reference value: 0.47%); type: functional
A549 [21] = assay: Induction of apoptosis in human A549 cells assessed as necrotic cells at 0.25 uM after 48 hrs by Annexin V-FITC/propidium iodide staining-based flow cytometry (reference value: 0.06%); type: functional
A549 [22] = assay: Induction of apoptosis in human A549 cells assessed as viable cells at 0.25 uM after 48 hrs by Annexin V-FITC/propidium iodide staining-based flow cytometry (reference value: 99.37%); type: functional; conditions: A549, 48 h, read-out: Activity
A549 [23] = assay: Cell cycle arrest in human A549 cells assessed as accumulation at G2/M phase at 62.5 nM after 24 hrs by Hoechst 33342 staining-based ArrayScanVTI analysis; type: functional; how it was run: as §4

## COc1ccc(/C=C/C(=O)c2ccccc2-c2ccc(OC)c(OC)c2)cc1OC
A549 [1]
  IC50: 8500 nM
[2]
  IC50: 2500 nM
SW480
  IC50: 7600 nM
MCF7 [3]
  IC50: 4900 nM
HepG2
  IC50: 3200 nM
Tubulin (Homo sapiens) [4]
  inhibition: inactive

## COc1ccc(/C=C/C(=O)c2ccccc2-c2ccc(F)cc2)cc1
A549 [1]
  IC50: 140 nM
[2]
  IC50: 53 nM
SW480
  IC50: 61 nM
MCF7 [3]
  IC50: 670 nM
HepG2
  IC50: 93 nM
A2780 [5]
  IC50: 170 nM
A2780 [6]
  IC50: 690 nM
[7]
  IC50: 220 nM
[8]
  IC50: 230 nM
A549 [9]
  IC50: 210 nM
MCF7 [10]
  IC50: 120 nM
A2780 [11]
  Ratio IC50: 4.1
[12]
  Ratio IC50: 1
A549 [13]
  Ratio IC50: 1.1
MCF7 [14]
  Ratio IC50: 0.29
A549 [15]
  Activity: Active
A549 [16]
  Activity: Active
Tubulin
  IC50: 1800 nM

## CC[C@]1(O)C[C@H]2CN(CCc3c([nH]c4ccccc34)[C@@](C(=O)OC)(c3cc4c(cc3OC)N(C=O)[C@H]3[C@@](O)(C(=O)OC)[C@H](OC(C)=O)[C@]5(CC)C=CCN6CC[C@]43[C@@H]65)C2)C1 [VINCRISTINE]
A2780 [6]
  IC50: 930 nM
[8]
  IC50: 1900 nM
A549 [9]
  IC50: 56 nM
MCF7 [10]
  IC50: 4300 nM
A549 [13]
  Ratio IC50: 4.7
MCF7 [14]
  Ratio IC50: 1063
Tubulin (Homo sapiens) [17]
  Activity: inactive

## COc1cc2c(c(OC)c1OC)-c1ccc(OC)c(=O)cc1[C@@H](NC(C)=O)CC2 [COLCHICINE]
A549 [1]
  IC50: 50 nM
A549 [18]
  Activity: Active
A549 [19]
  Activity: 37.72%
A549 [20]
  Activity: 36.19%
A549 [21]
  Activity: 6.93%
A549 [22]
  viability at 0.25 µM: 19.2%

## COc1cc(/C=C/C(=O)c2ccccc2-c2ccc(F)cc2)ccc1O
A549 [1]
  IC50: 7600 nM
[2]
  IC50: 2500 nM
SW480
  IC50: 6600 nM
MCF7 [3]
  IC50: 4000 nM
HepG2
  IC50: 2800 nM
Tubulin (Homo sapiens) [4]
  inhibition: inactive

## COc1ccc(/C=C/C(=O)c2ccccc2-c2ccc(F)cc2)cc1O
A549 [1]
  IC50: 65 nM
[2]
  IC50: 87 nM
SW480
  IC50: 57 nM
MCF7 [3]
  IC50: 190 nM
HepG2
  IC50: 23 nM
A2780 [5]
  IC50: 27 nM
A2780 [6]
  IC50: 500 nM
[7]
  IC50: 38 nM
[8]
  IC50: 420 nM
A549 [9]
  IC50: 430 nM
MCF7 [10]
  IC50: 7 nM
A2780 [11]
  Ratio IC50: 18
[12]
  Ratio IC50: 11
A549 [13]
  Ratio IC50: 10
MCF7 [14]
  Ratio IC50: 0.04
A549 [15]
  Activity: Active
A549 [23]
  Activity: Active
Tubulin
  IC50: 1300 nM
